Laboratory results published in ChEMBL document CHEMBL1157144, “Novel 16-membered macrolides modified at C-12 and C-13 positions of midecamycin A1 and miokamycin. Part 1: Synthesis and evaluation of 12,13-carbamate and 12-arylalkylamino-13-hydroxy analogues” (2008).
In brackets after ≈: the same amount, converted by molar mass.

Tests used:
Assay type in all cases: functional
[1] = system: Staphylococcus aureus; experiment: Antibacterial activity against standard Staphylococcus aureus after 20 hrs by agar dilution method
Procedure, shortened: (§1)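 Agar dilution MIC. The inoculum came from a seed culture in Sensitivity test broth. A 5 µl portion of a cell suspension of about 10^6 CFU/ml was inoculated onto Sensitivity disk agar supplemented with 5% horse blood. Plates were incubated at 37 °C for 20 h, then MIC was read.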

[2] = system: Staphylococcus aureus; experiment: Antibacterial activity against susceptible Staphylococcus aureus after 20 hrs by agar dilution method; procedure, shortened: as §1
[3] = system: Staphylococcus aureus; experiment: Antibacterial activity against ermA-constitutive resistant Staphylococcus aureus after 20 hrs by agar dilution method; procedure, shortened: as §1
[4] = system: Staphylococcus aureus; experiment: Antibacterial activity against ermB-inducible resistant Staphylococcus aureus after 20 hrs by agar dilution method; procedure, shortened: as §1
[5] = system: Staphylococcus aureus; experiment: Antibacterial activity against ermC-inducible resistant Staphylococcus aureus after 20 hrs by agar dilution method; procedure, shortened: as §1
[6] = system: Streptococcus pneumoniae; experiment: Antibacterial activity against susceptible Streptococcus pneumoniae after 20 hrs by agar dilution method
Procedure, shortened: (§2)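 MIC by agar dilution. Strains grown on blood agar plates for seed culture. About 5 µl of a suspension of roughly 10^6 CFU/ml spotted onto Sensitivity disk agar with 5% horse blood. Plates incubated at 37 °C for 20 h, then MIC read.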

[7] = system: Streptococcus pneumoniae; experiment: Antibacterial activity against ermB-constitutive resistant Streptococcus pneumoniae after 20 hrs by agar dilution method
Procedure, shortened: (§3)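 Agar dilution MIC. Streptococcal strains were pre-cultured on blood agar plates. A 5 µl portion of a cell suspension of about 10^6 CFU/ml was inoculated onto Sensitivity disk agar supplemented with 5% horse blood. Plates were incubated at 37 °C for 20 h, then MIC was read.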

[8] = system: Streptococcus pneumoniae; experiment: Antibacterial activity against ermB-inducible resistant Streptococcus pneumoniae after 20 hrs by agar dilution method; procedure, shortened: as §3
[9] = system: Streptococcus pneumoniae; experiment: Antibacterial activity against mefE efflux-resistant Streptococcus pneumoniae after 20 hrs by agar dilution method; procedure, shortened: as §3
[10] = system: Streptococcus pyogenes; experiment: Antibacterial activity against ermB-constitutive resistant Streptococcus pyogenes after 20 hrs by agar dilution method; procedure, shortened: as §3
[11] = system: Streptococcus pyogenes; experiment: Antibacterial activity against mefE efflux-resistant Streptococcus pyogenes after 20 hrs by agar dilution method; procedure, shortened: as §3
[12] = system: Moraxella catarrhalis; experiment: Antibacterial activity against standard Moraxella catarrhalis after 20 hrs by agar dilution method; procedure, shortened: as §2
[13] = system: Haemophilus influenzae; experiment: Antibacterial activity against standard Haemophilus influenzae after 20 hrs by agar dilution method; procedure, shortened: as §2
[14] = system: Haemophilus influenzae; experiment: Antibacterial activity against susceptible Haemophilus influenzae after 20 hrs by agar dilution method; procedure, shortened: as §2

Row | Compound | MIC [1] | MIC [2] | MIC [3] | MIC [4] | MIC [5] | MIC [6] | MIC [7] | MIC [8] | MIC [9] | MIC [10] | MIC [11] | MIC [12] | MIC [13] | MIC [14]
1 | CCC(=O)O[C@@H]1CC(=O)O[C@H](C)C[C@H](O)[C@H](N(C)CCCc2ccncc2)/C=C/[C@H](OC(C)=O)[C@H](C)C[C@H](CC=O)[C@H](O[C@@H]2O[C@H](C)[C@@H](O[C@H]3C[C@@](C)(O)[C@@H](OC(=O)CC)[C@H](C)O3)[C@H](N(C)C)[C@H]2O)[C@H]1OC | 0.2 µg/mL (≈ 0.196 µM) | 0.2 µg/mL (≈ 0.196 µM) | > 100 µg/mL | 0.2 µg/mL (≈ 0.196 µM) | 0.39 µg/mL (≈ 0.382 µM) | 0.05 µg/mL (≈ 0.0489 µM) | > 100 µg/mL | > 100 µg/mL | 0.1 µg/mL (≈ 0.0978 µM) | > 100 µg/mL | 0.1 µg/mL (≈ 0.0978 µM) | 0.78 µg/mL (≈ 0.763 µM) | 1.56 µg/mL (≈ 1.53 µM) | 12.5 µg/mL (≈ 12.2 µM)
2 | CCC(=O)O[C@@H]1CC(=O)O[C@H](C)C[C@H](O)[C@H](N(C)CCCCCc2ccccc2)/C=C/[C@H](OC(C)=O)[C@H](C)C[C@H](CC=O)[C@H](O[C@@H]2O[C@H](C)[C@@H](O[C@H]3C[C@@](C)(O)[C@@H](OC(=O)CC)[C@H](C)O3)[C@H](N(C)C)[C@H]2O)[C@H]1OC | 0.39 µg/mL (≈ 0.372 µM) | 0.39 µg/mL (≈ 0.372 µM) | > 100 µg/mL | 0.78 µg/mL (≈ 0.743 µM) | 0.39 µg/mL (≈ 0.372 µM) | 0.1 µg/mL (≈ 0.0953 µM) | 100 µg/mL (≈ 95.3 µM) | 12.5 µg/mL (≈ 11.9 µM) | 0.2 µg/mL (≈ 0.191 µM) | 25 µg/mL (≈ 23.8 µM) | 0.2 µg/mL (≈ 0.191 µM) | 0.39 µg/mL (≈ 0.372 µM) | 3.13 µg/mL (≈ 2.98 µM) | 25 µg/mL (≈ 23.8 µM)
3 | CCC(=O)O[C@@H]1CC(=O)O[C@H](C)C[C@@H]2OC(=O)N(CCc3ccccc3)[C@@H]2/C=C/[C@H](OC(C)=O)[C@H](C)C[C@H](CC=O)[C@H](O[C@@H]2O[C@H](C)[C@@H](O[C@H]3C[C@@](C)(O)[C@@H](OC(=O)CC)[C@H](C)O3)[C@H](N(C)C)[C@H]2O)[C@H]1OC | 0.78 µg/mL (≈ 0.765 µM) | 0.39 µg/mL (≈ 0.383 µM) | > 100 µg/mL | 6.25 µg/mL (≈ 6.13 µM) | 1.56 µg/mL (≈ 1.53 µM) | 0.2 µg/mL (≈ 0.196 µM) | > 100 µg/mL | 50 µg/mL (≈ 49.1 µM) | 0.2 µg/mL (≈ 0.196 µM) | > 100 µg/mL | 0.1 µg/mL (≈ 0.0981 µM) | 0.78 µg/mL (≈ 0.765 µM) | 3.13 µg/mL (≈ 3.07 µM) | 25 µg/mL (≈ 24.5 µM)
4 | CCC(=O)O[C@@H]1CC(=O)O[C@H](C)C[C@H](O)[C@H](N(C)CCCc2ccccc2)/C=C/[C@H](OC(C)=O)[C@H](C)C[C@H](CC=O)[C@H](O[C@@H]2O[C@H](C)[C@@H](O[C@H]3C[C@@](C)(O)[C@@H](OC(=O)CC)[C@H](C)O3)[C@H](N(C)C)[C@H]2O)[C@H]1OC | 0.2 µg/mL (≈ 0.196 µM) | 0.2 µg/mL (≈ 0.196 µM) | > 100 µg/mL | 0.2 µg/mL (≈ 0.196 µM) | 0.2 µg/mL (≈ 0.196 µM) | 0.05 µg/mL (≈ 0.049 µM) | > 100 µg/mL | 12.5 µg/mL (≈ 12.2 µM) | 0.1 µg/mL (≈ 0.0979 µM) | 100 µg/mL (≈ 97.9 µM) | 0.1 µg/mL (≈ 0.0979 µM) | 0.39 µg/mL (≈ 0.382 µM) | 1.56 µg/mL (≈ 1.53 µM) | 25 µg/mL (≈ 24.5 µM)
5 | CCC(=O)O[C@@H]1CC(=O)O[C@H](C)C[C@H](O)[C@H](N(C)CCc2ccccc2)/C=C/[C@H](OC(C)=O)[C@H](C)C[C@H](CC=O)[C@H](O[C@@H]2O[C@H](C)[C@@H](O[C@H]3C[C@@](C)(O)[C@@H](OC(=O)CC)[C@H](C)O3)[C@H](N(C)C)[C@H]2O)[C@H]1OC | 0.39 µg/mL (≈ 0.387 µM) | 0.39 µg/mL (≈ 0.387 µM) | > 100 µg/mL | 0.78 µg/mL (≈ 0.774 µM) | 0.39 µg/mL (≈ 0.387 µM) | 0.1 µg/mL (≈ 0.0993 µM) | > 100 µg/mL | 25 µg/mL (≈ 24.8 µM) | 0.1 µg/mL (≈ 0.0993 µM) | > 100 µg/mL | 0.2 µg/mL (≈ 0.199 µM) | 0.39 µg/mL (≈ 0.387 µM) | 1.56 µg/mL (≈ 1.55 µM) | 25 µg/mL (≈ 24.8 µM)
6 | CCC(=O)O[C@@H]1CC(=O)O[C@H](C)C[C@H](O)[C@H](N(C)CCCc2ccncc2)/C=C/[C@H](OC(C)=O)[C@H](C)C[C@H](CC=O)[C@H](O[C@@H]2O[C@H](C)[C@@H](O)[C@H](N(C)C)[C@H]2O)[C@H]1OC | 0.78 µg/mL (≈ 0.949 µM) | 1.56 µg/mL (≈ 1.9 µM) | > 100 µg/mL | 1.56 µg/mL (≈ 1.9 µM) | 1.56 µg/mL (≈ 1.9 µM) | 0.39 µg/mL (≈ 0.474 µM) | > 100 µg/mL | > 100 µg/mL | 1.56 µg/mL (≈ 1.9 µM) | > 100 µg/mL | 6.25 µg/mL (≈ 7.6 µM) | 0.1 µg/mL (≈ 0.122 µM) | 0.39 µg/mL (≈ 0.474 µM) | 3.13 µg/mL (≈ 3.81 µM)
